Screening data as filed in PubChem.
Only some compounds are listed: those with a hit (about 2% of all), similar ones and a draw of the others.
zVAD death inh: blocks zVAD induced death of L929 cells; L929 zVAD necroptosis rescue, ATP luminescence, 24 h; with zVAD 60 µM; viability rescue, % at 10 µM; actives 0.38% (n = 220,000); AID 1377;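 active = activation, scaled between plate controls, above about 75%, limit read from the data; inactive = activation under that limit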
PfM18AAP inh-1: blocks P. falciparum M18 aspartyl aminopeptidase. recombinant PfM18AAP, H-Glu-NHMec fluorogenic cleavage. inhibition, % at 7.35 µM. actives 1.2% (n = 290,000). AID 1822;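 active = inhibition above the campaign mean inhibition over all tested compounds plus 3 SD, cut at about 28% in these data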
TNF death inh: TNF-alpha cell death inhibition in Jurkat FADD-/- cells; Jurkat FADD-/- TNF necroptosis rescue, ATP luminescence, 24 h; 0 = TNF only, 100 = no-TNF cells; activation (protection from cell death), % at 10 µM; actives 0.068% (n = 220,000); AID 463075;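 active = activation, meaning protection from cell death, of at least 50% relative to plate controls; inactive = activation below 50%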;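 note: necroptosis triggered by 40 ng/mL TNF-alpha added together with compound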
Tb hexokinase: blocks Trypanosoma brucei hexokinase 1 activity; recombinant TbHK1, G6PDH-coupled NADH A340; inhibition, % at 10 µM; actives 0.11% (n = 220,000);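 active = inhibition of 50% or more in the single-dose primary screen; inactive = inhibition below 50%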
RBBP9 inh: blocks human serine hydrolase RBBP9; O75884; recombinant RBBP9, FP-Rh probe fluorescence polarization; inhibition, % at 7.94 µM; actives 0.2% (n = 220,000); AID 1515;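 active = inhibition above the campaign mean of all tested compounds plus 3 SD, cut at about 14% in these data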
Target sequence (O75884 whole entry, looked up): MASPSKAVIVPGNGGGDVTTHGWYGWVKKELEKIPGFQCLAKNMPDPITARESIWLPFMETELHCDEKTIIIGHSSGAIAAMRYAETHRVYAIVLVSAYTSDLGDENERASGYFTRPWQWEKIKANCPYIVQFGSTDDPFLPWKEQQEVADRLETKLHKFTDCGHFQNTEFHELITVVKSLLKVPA
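Measured by: FP readout at 525/598 nm; material: recombinant human RBBP9; also added: Serine-hydrolase probe FP-Rh, 375 nM pre-mixing; medium: Tris buffer pH 8.0, NaCl, Pluronic; replication: one well per compound; doses: one concentration, 7.94 µM nominal, 0.794% DMSO; timing: preincubation 30 min plus labeling 45 min at 25 °C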
Hep lipid drop: modulators of hepatic lipid droplet formation. AML12 mouse hepatocytes, oleate lipid droplets, BODIPY imaging. inhibition, % at 6.5 µM. actives 0.4% (n = 240,000). AID 1656;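 active = lipid droplet intensity inhibited by at least 50%, with more than 500 cells counted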
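Material – AML12 mouse liver cells · Also added – oleate loading, 100 µM · Compound dosing – 6.5 µM single-point dosing · Times – overnight treatment with compound plus oleate · Measured by – fluorescence imaging, 20x objective, two fields per well · Read-out – percent inhibition of filter-corrected integrated lipid droplet intensity per well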
PfM18AAP inh-2: confirmation of Plasmodium falciparum M18 aspartyl aminopeptidase inhibitors. shares compounds with PfM18AAP inh-1. recombinant PfM18AAP, H-Glu-NHMec fluorogenic cleavage. inhibition, % at 7.35 µM. actives 28% (n = 2,400);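 active = mean inhibition over replicate wells above the hit cutoff set for the earlier primary screen, cut at about 29% in these data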
CTSL1 counter: counter-screen for PFM18AAP inhibitors: confirmation of human cathepsin L inhibitors; shares compounds with PfM18AAP inh-1; purified cathepsin L1, Z-Leu-Arg-MCA fluorescence; inhibition, % at 5.96 µM; 2,400 tested, under 10 active;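 active = average inhibition across replicates above the hit cutoff set in the earlier primary screen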
Target sequence (P07711 whole entry, looked up): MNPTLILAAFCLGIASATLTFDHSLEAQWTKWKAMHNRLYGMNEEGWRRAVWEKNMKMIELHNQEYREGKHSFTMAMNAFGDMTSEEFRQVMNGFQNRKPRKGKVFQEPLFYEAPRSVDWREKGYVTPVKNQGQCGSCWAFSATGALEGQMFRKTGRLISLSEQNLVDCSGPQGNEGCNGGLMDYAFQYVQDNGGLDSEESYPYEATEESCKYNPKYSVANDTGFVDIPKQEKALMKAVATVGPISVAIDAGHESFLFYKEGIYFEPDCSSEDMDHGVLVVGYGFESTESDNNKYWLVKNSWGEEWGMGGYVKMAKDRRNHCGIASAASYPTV
Each line names hits and unclear results; the compound was inactive in the other large screens (follow-up assays come after a bar, where shown).

CCC(C)c1ccccc1NC(=O)CN1CCN(C/C=C/c2ccccc2)CC1 (stereo unspecified)	none
Cc1nnc(N/N=C/c2cc([N+](=O)[O-])c(N3CCC(C)CC3)cc2N2CCC(C)CC2)n1N	PfM18AAP inh-1 50 | PfM18AAP inh-2 inactive | CTSL1 counter inactive
Cc1ccc2oc(=O)c(/C=C(\O)c3ccco3)nc2c1	PfM18AAP inh-1 50.3 | PfM18AAP inh-2 inactive | CTSL1 counter inactive
CC(C)CNC(=O)Cn1c(=O)c2c(ncn2CC(C)C)n(Cc2ccccc2)c1=O	none
O=C(NNc1nc2ccccc2s1)C1CC1	PfM18AAP inh-1 56 (no result: Hep lipid drop) | PfM18AAP inh-2 inactive | CTSL1 counter inactive
Nc1nnc(CSCc2cccc(Br)c2)s1	none
CC1(C)CC(=O)C=C(Nc2ccc(C(=O)O)cc2)C1	none
c1ccc(NCn2cncn2)nc1	PfM18AAP inh-1 87.1 | PfM18AAP inh-2 65.8 | CTSL1 counter inactive
NC(=S)NNc1ccnc2cc(Cl)ccc12	PfM18AAP inh-1 54.9 | PfM18AAP inh-2 28.1 | CTSL1 counter inactive
CCc1nnc(N/N=C/c2ccc(N3CCC(C)CC3)c([N+](=O)[O-])c2)n1N	PfM18AAP inh-1 48 | PfM18AAP inh-2 inactive | CTSL1 counter inactive
Cc1ccc(NC(=O)CSc2nc(O)c(Cc3ccccc3)c(=O)n2-c2ccccc2)cc1	none
OCCn1c(-c2ccc3c(c2)OCO3)csc1=Nc1ccccc1	PfM18AAP inh-1 37 | PfM18AAP inh-2 inactive | CTSL1 counter inactive
O=C(NCc1cccs1)C(=O)NCC1OCCCN1S(=O)(=O)c1ccccc1 (stereo unspecified)	none
Cc1cc2nc3c(=O)[nH]c(=O)[nH]c3nc2c([N+](=O)[O-])c1N	PfM18AAP inh-1 32 | PfM18AAP inh-2 inactive | CTSL1 counter inactive
Nc1nc(Nc2ccc(Cl)cc2)n[nH]1	PfM18AAP inh-1 32 (no result: Hep lipid drop) | PfM18AAP inh-2 inactive | CTSL1 counter inactive
CCOc1ccc2oc(C(=O)OCC(=O)NC3CC3)c(C)c2c1	none
Cc1cc(NC(=O)NC2(C(F)(F)F)Oc3ccc(Cl)cc3O2)no1 (stereo unspecified)	PfM18AAP inh-1 88 | PfM18AAP inh-2 83 | CTSL1 counter inactive
O=[N+]([O-])c1cccc(-c2csc(N/N=C/c3cccc(O)c3)n2)c1	none
CCNC(=S)Nc1cc(Cl)ccc1Oc1ccccc1	none
O=C(CSc1nc2ccccc2s1)NNC(=O)Nc1ccc(Cl)c(Cl)c1	PfM18AAP inh-1 52 | PfM18AAP inh-2 inactive | CTSL1 counter inactive
O=C(CN1CC(=O)Oc2ccccc21)NCc1ccco1	PfM18AAP inh-1 33 (no result: Hep lipid drop) | PfM18AAP inh-2 inactive | CTSL1 counter inactive
O=C(NNc1nc2ccccc2s1)c1ccccc1F	PfM18AAP inh-1 47 (no result: Hep lipid drop) | PfM18AAP inh-2 inactive | CTSL1 counter inactive
Cc1nonc1C(=O)N/N=C/c1ccc(O)c(O)c1	PfM18AAP inh-1 66.2 | PfM18AAP inh-2 65.6 | CTSL1 counter inactive
N/C(=N\N=C\c1ccc(O)c(O)c1)c1nonc1N	PfM18AAP inh-1 42.7 | PfM18AAP inh-2 inactive | CTSL1 counter inactive
Cc1ccc(C(CC(=O)NCCCN(C)C)c2ccc(OC(C)C)cc2)cc1 (stereo unspecified)	none
CCC1CCCCN1CCCNC(=O)c1ccc2c(=O)n(CCOC)c(=O)[nH]c2c1 (stereo unspecified)	none (no result: zVAD death inh, TNF death inh, Tb hexokinase, RBBP9 inh)
O=C1CC(c2ccccc2)=Nc2ccccc2N1	none
COCCNC(=O)NC1(C(F)(F)F)Oc2ccc(Cl)cc2O1 (stereo unspecified)	PfM18AAP inh-1 83 (no result: Hep lipid drop) | PfM18AAP inh-2 61 | CTSL1 counter inactive
O=C1C=C(Nc2cccc(O)c2)CC(c2ccco2)C1 (stereo unspecified)	PfM18AAP inh-1 44 | PfM18AAP inh-2 inactive | CTSL1 counter inactive
O=C(CSc1ncn[nH]1)N1CCCCC1	PfM18AAP inh-1 45 | PfM18AAP inh-2 inactive | CTSL1 counter inactive
O=C(NNc1nc2ccccc2s1)Nc1ccc(F)cc1	PfM18AAP inh-1 60 | PfM18AAP inh-2 34 | CTSL1 counter inactive
COC(=O)c1c(NC(=O)C2CC2)sc(C(=O)Nc2ccccc2)c1C	none
O=C(NNC(=S)Nc1ccc(F)cc1)c1cccc([N+](=O)[O-])c1	none
COc1cc2cc(NC(C)=O)cc(NCc3ccccc3)c2cc1OC	none (no result: zVAD death inh, TNF death inh, Tb hexokinase, RBBP9 inh, Hep lipid drop)
N=C1/C(=C\c2coc3ccccc3c2=O)C(=O)N=C2SC(c3ccncc3)=NN12	none
C[C@@H]1CN(C(=O)c2nc3ccc(Cl)cn3c2CN(C)CCc2cnn(C)c2)C[C@H](C)O1	none (no result: zVAD death inh, TNF death inh, Tb hexokinase, RBBP9 inh)
CN1C(=O)c2c(sc3c2CCCC3)NC1c1ccccc1O (stereo unspecified)	PfM18AAP inh-1 34 | PfM18AAP inh-2 inactive | CTSL1 counter inactive
COc1cc(/C=C2/C(=N)N3C(=NC2=O)SN=C3S(C)(=O)=O)ccc1OS(=O)(=O)c1ccccc1	none (no result: zVAD death inh, TNF death inh, Tb hexokinase, RBBP9 inh)
COc1cc(CN2CCC(C(=O)NC3CCCC3)CC2)cc(Br)c1O	none (no result: Hep lipid drop)
O=C(CSc1nnc(-c2ccccc2Br)o1)Nc1nncs1	PfM18AAP inh-1 43.8 | PfM18AAP inh-2 inactive | CTSL1 counter inactive
COc1ccc(OC)c2c1C(=O)c1ccccc1C2=O	none (no result: Hep lipid drop)
C=CCOc1ccc(/C=N/NC(=O)CC(=O)NC2CCCCC2)cc1	none (no result: zVAD death inh, TNF death inh, Tb hexokinase, RBBP9 inh)
COc1ccc(OCc2cc(C(=O)NC(C)Cn3cncn3)no2)c(Cl)c1 (stereo unspecified)	none (no result: zVAD death inh, TNF death inh, Tb hexokinase, RBBP9 inh)
O=C(NCc1cccnc1)NC1(C(F)(F)F)Oc2ccc(Cl)cc2O1 (stereo unspecified)	PfM18AAP inh-1 80 | PfM18AAP inh-2 83 | CTSL1 counter inactive
CSCC[C@H](NC(=O)N1CCn2c1nc1ccccc12)C(=O)N[C@@H](C(=O)O)c1ccccc1	PfM18AAP inh-1 51.2 (no result: zVAD death inh, TNF death inh, Tb hexokinase, RBBP9 inh) | PfM18AAP inh-2 41.5 | CTSL1 counter inactive
Cc1cccc2sc(NNC(=O)C3=COCCO3)nc12	PfM18AAP inh-1 43.0 | PfM18AAP inh-2 inactive | CTSL1 counter inactive
Nc1nc(Nc2cccc(Cl)c2)n[nH]1	PfM18AAP inh-1 43 | PfM18AAP inh-2 inactive | CTSL1 counter inactive
CCC(=O)NNc1nc2c(F)cc(F)cc2s1	PfM18AAP inh-1 44.2 | PfM18AAP inh-2 inactive | CTSL1 counter inactive
CCOC(=O)c1sc(NNC(=O)c2ccc(C)cc2)nc1C	PfM18AAP inh-1 37 | PfM18AAP inh-2 inactive | CTSL1 counter inactive
Nc1nc(Nc2ccccc2)n[nH]1	PfM18AAP inh-1 45 | PfM18AAP inh-2 inactive | CTSL1 counter inactive
O=C(NNc1nc2c(F)cc(F)cc2s1)C1=COCCO1	PfM18AAP inh-1 32.8 | PfM18AAP inh-2 inactive | CTSL1 counter inactive
